How the values were obtained:
[1] = system: Caco-2; test: Ratio of permeability from basolateral to apical side over apical to basolateral side of human Caco-2 cell membrane at 10 uM; type: ADME, cell-based; conditions: caco-2, 10 µM
Outline: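 Caco-2 monolayers seeded at 1x10^5 cells/cm2, grown 21-25 days, TEER >600 Ohm/cm2. Compound at 10 µM in HBSS pH 7.4 added to apical or basal donor side; 2 h at 37°C with shaking. Both sides sampled, quantified by LC/MS/MS.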

[2] = system: MRP2; test: Permeability across dog MDCK cells expressing MRP2; type: ADME, cell-based, Canis lupus familiaris; conditions: read-out: permeability
[3] = system: Caco-2; test: Ratio of permeability from basolateral to apical side over apical to basolateral side of human Caco-2 cell membrane at 10 uM in presence of MRP2 inhibitor MK571; conditions: caco-2, 10 µM

| Ratio [1] | Papp [2] | Ratio [3] | Compound |
| --- | --- | --- | --- |
| 1.35 | 3 ×10⁻⁶ cm/s |  | NC(=O)Nc1cn(-c2ccc(-c3ccc(O)cc3)c(F)c2)nc1C(N)=O |
| 26.02 | 3 ×10⁻⁶ cm/s | 2.53 | Cc1cc(O)ccc1-c1ccc(-n2cc(NC(N)=O)c(C(N)=O)n2)cc1C |

— ChEMBL document CHEMBL1145516, “Structure-activity relationships for interaction with multidrug resistance protein 2 (ABCC2/MRP2): the role of torsion angle for a series of biphenyl-substituted heterocycles” (Drug Metab Dispos, 2007)
